In ChEMBL document CHEMBL4043303, “Development of Novel Melanocortin Receptor Agonists Based on the Cyclic Peptide Framework of Sunflower Trypsin Inhibitor-1” (J Med Chem, 2018):
The source made the active and inactive calls. The rule behind the calls is not given here.

Tests used:
Melanocortin receptor 4 [1] = target: T1, Melanocortin receptor 4 (Homo sapiens, UniProt P32245); experiment: Displacement of [125I]-NDP-alpha-MSH from human MC4R LBD expressed in HEK293 cell membranes incubated for 16 to 23 hrs in dark by scintillation proximity assay; parameters: concentration or dose not given beside the values; details: concentration not given here
Melanocortin receptor 4 [2] = target: T1, Melanocortin receptor 4; experiment: Agonist activity at human MC4R expressed in high doxycyclin-treated HEK293 cell membranes assessed as increase in cAMP production after 15 mins by HTRF method; type: functional, cell-based
Method in brief: (§1)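 T-REx-293 cells stably expressing doxycycline-inducible human MC1R, MC3R or MC4R; expression induced 24 h with 0.1 ng/mL (low) or 10 ng/mL (high, MC4R only) doxycycline. 1000 cells/well in HBSS, 20 mM HEPES pH 7.4, 0.1% BSA, 1 mM IBMX; stimulated at 37 °C. Time-resolved FRET cAMP read-out normalized to NDP-α-MSH maximum.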

Bos taurus = species on record: Bos taurus; experiment: Inhibition of bovine trypsin at 5 uM using Boc-QAR-pNA as substrate preincubated for 1 hr followed by substrate addition measured every 30 secs for 300 secs by […]
Melanocortin receptor 3 [3] = target: T2, Melanocortin receptor 3 (Homo sapiens, UniProt P41968); experiment: Agonist activity at human MC3R expressed in low doxycyclin-treated HEK293 cell membranes assessed as increase in cAMP production after 45 mins by HTRF method; type: functional, cell-based; parameters: concentration or dose not given beside the values; method in brief: as §1
[4] = target: T3, Melanocyte-stimulating hormone receptor (Homo sapiens, UniProt Q01726); experiment: Displacement of [125I]-NDP-alpha-MSH from human MC1R LBD expressed in HEK293 cell membranes incubated for 16 to 23 hrs in dark by scintillation proximity assay; parameters: concentration or dose not given beside the values; details: concentration not given here
[5] = target: T3, Melanocyte-stimulating hormone receptor; experiment: Agonist activity at human MC1R expressed in low doxycyclin-treated HEK293 cell membranes assessed as increase in cAMP production after 45 mins by HTRF method; type: functional, cell-based
Melanocortin receptor 3 [6] = target: T2, Melanocortin receptor 3; experiment: Displacement of [125I]-NDP-alpha-MSH from human MC3R LBD expressed in HEK293 cell membranes incubated for 16 to 23 hrs in dark by scintillation proximity assay; parameters: concentration or dose not given beside the values; details: concentration not given here
Melanocortin receptor 4 [7] = target: T1, Melanocortin receptor 4; experiment: Agonist activity at human MC4R expressed in low doxycyclin-treated HEK293 cell membranes assessed as increase in cAMP production after 45 mins by HTRF method; type: functional, cell-based; method in brief: as §1
Melanocortin receptor 5 = Melanocortin receptor 5 (Homo sapiens, UniProt P33032); experiment: Displacement of [125I]-NDP-alpha-MSH from human MC5R LBD expressed in HEK293 cell membranes incubated for 16 to 23 hrs in dark by scintillation proximity assay; parameters: concentration or dose not given beside the values; details: concentration not given here
Melanocortin receptor 3 [8] = target: T2, Melanocortin receptor 3; experiment: Agonist activity at human MC3R expressed in low doxycyclin-treated HEK293 cell membranes assessed as increase in cAMP production up to 100 uM after 45 mins by HTRF method; type: functional, cell-based
Method in brief: (§2)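 Stable T-REx-293 clones (Zeocin-selected, human receptor cDNA in pcDNA4/TO), receptor expression induced with 0.1 ng/mL doxycycline for 24 h. 1000 cells/well in HBSS with Ca2+/Mg2+, 20 mM HEPES pH 7.4, 0.1% BSA. Stimulation for 45 min at 37 °C with 1 mM IBMX. cAMP read by LANCE HTRF (665/615 nm).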

Melanocortin receptor 3 [9] = target: T2, Melanocortin receptor 3; experiment: Displacement of [125I]-NDP-alpha-MSH from human MC3R LBD expressed in HEK293 cell membranes up to 100 uM incubated for 16 to 23 hrs in dark by scintillation proximity assay
[10] = Solubility of the compound in water at 1 mM; type: physicochemical; details: buffer, 1000 µM
Melanocortin receptor 4 [11] = target: T1, Melanocortin receptor 4; experiment: Agonist activity at human MC4R expressed in low doxycyclin-treated HEK293 cell membranes assessed as increase in cAMP production up to 100 uM after 45 mins by HTRF method; type: functional, cell-based; method in brief: as §2

T1 sequence (P32245 whole entry, the tested form may be a part): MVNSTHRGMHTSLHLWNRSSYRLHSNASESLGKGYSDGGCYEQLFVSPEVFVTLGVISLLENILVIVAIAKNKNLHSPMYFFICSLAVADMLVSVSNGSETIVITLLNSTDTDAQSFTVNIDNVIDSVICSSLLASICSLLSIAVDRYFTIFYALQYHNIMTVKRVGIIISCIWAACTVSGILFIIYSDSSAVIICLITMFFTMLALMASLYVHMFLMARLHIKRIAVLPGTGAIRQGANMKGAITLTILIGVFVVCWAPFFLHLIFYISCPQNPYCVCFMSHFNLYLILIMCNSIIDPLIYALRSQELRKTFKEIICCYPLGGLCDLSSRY
T2 sequence (P41968 whole entry, the tested form may be a part): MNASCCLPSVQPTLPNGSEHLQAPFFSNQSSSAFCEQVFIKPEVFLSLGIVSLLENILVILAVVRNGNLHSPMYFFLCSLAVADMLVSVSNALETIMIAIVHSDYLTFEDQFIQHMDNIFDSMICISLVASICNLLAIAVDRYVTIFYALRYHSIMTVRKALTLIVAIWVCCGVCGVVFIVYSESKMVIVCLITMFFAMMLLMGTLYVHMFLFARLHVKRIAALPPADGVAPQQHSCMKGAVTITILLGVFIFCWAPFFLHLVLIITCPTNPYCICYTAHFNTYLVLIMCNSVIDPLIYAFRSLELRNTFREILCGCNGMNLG
Chain of Melanocortin receptor 5 (P33032 whole entry, the tested form may be a part): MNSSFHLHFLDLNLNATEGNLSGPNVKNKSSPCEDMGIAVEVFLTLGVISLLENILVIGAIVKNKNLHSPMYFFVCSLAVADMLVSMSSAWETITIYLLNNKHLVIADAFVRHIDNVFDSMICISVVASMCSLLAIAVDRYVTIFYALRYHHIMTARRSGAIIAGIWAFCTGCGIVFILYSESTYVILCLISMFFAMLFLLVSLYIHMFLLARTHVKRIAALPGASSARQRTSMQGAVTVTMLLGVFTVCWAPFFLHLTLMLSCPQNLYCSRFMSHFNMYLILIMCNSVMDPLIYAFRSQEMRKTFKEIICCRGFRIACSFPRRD
T3 sequence (Q01726 whole entry, looked up, the tested form may be a part): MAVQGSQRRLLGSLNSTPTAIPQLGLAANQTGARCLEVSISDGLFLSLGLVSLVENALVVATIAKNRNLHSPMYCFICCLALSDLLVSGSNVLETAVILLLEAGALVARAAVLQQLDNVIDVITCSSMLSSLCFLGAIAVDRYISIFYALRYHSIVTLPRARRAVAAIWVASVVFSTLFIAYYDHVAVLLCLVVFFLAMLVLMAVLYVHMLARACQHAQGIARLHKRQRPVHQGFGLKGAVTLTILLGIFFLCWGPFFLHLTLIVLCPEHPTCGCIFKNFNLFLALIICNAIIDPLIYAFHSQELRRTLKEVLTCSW

Row | SMILES | inhibition (Melanocortin receptor 4 [1]) [%] | Activity (Melanocortin receptor 4 [2]) [%] | inhibition (Bos taurus) | Activity (Melanocortin receptor 3 [3]) [%] | inhibition [4] [%] | Activity [5] [%] | inhibition (Melanocortin receptor 3 [6]) [%] | Activity (Melanocortin receptor 4 [7]) [%] | inhibition (Melanocortin receptor 5) [%] | Activity (Melanocortin receptor 3 [8]) | inhibition (Melanocortin receptor 3 [9]) | solubility [10] | Activity (Melanocortin receptor 4 [11])
1 | CC[C@H](C)[C@@H]1NC(=O)[C@@H]2CCCN2C(=O)[C@@H]2CCCN2C(=O)[C@H]([C@@H](C)CC)NC(=O)[C@H](CO)NC(=O)[C@H](C)NC(=O)[C@H]([C@H](C)O)NC(=O)[C@@H]2CSSC[C@H](NC1=O)C(=O)N[C@@H](Cc1cnc[nH]1)C(=O)N[C@H](Cc1ccccc1)C(=O)N(C)[C@@H](CCCNC(=N)N)C(=O)N(C)[C@@H](Cc1c[nH]c3ccccc13)C(=O)N[C@@H](CCCNC(=N)N)C(=O)N2 | 100 | 100 | Active | 100 | 100 | 100 | 100 | 100 | 100 |  |  |  | 
2 | CC[C@H](C)[C@@H]1NC(=O)[C@@H]2CCCN2C(=O)[C@H](Cc2c[nH]c3ccccc23)N(C)C(=O)[C@H](CCCNC(=N)N)N(C)C(=O)[C@@H](Cc2ccccc2)NC(=O)[C@H](Cc2cnc[nH]2)N(C)C(=O)[C@H]([C@@H](C)O)NC(=O)[C@@H]2CSSC[C@H](NC1=O)C(=O)N[C@@H](Cc1ccccc1)C(=O)N1CCC[C@H]1C(=O)N[C@@H](CC(=O)O)C(=O)NCC(=O)N[C@@H](CCCNC(=N)N)C(=O)N2 | 100 | 100 |  |  | 100 | 100 |  |  | 100 | inactive | inactive | Soluble | inactive
3 | CC[C@H](C)[C@@H]1NC(=O)[C@@H]2CCCN2C(=O)[C@@H]2CCCN2C(=O)[C@H]([C@@H](C)CC)NC(=O)[C@H](CO)NC(=O)[C@H](C)NC(=O)[C@H]([C@H](C)O)NC(=O)[C@@H]2CSSC[C@H](NC1=O)C(=O)N[C@@H](Cc1cnc[nH]1)C(=O)N[C@H](Cc1ccccc1)C(=O)N(C)[C@@H](CCCNC(=N)N)C(=O)N[C@@H](Cc1c[nH]c3ccccc13)C(=O)N[C@@H](CCCNC(=N)N)C(=O)N2 | 100 | 100 | Active | 100 | 100 | 100 | 100 | 100 | 100 |  |  |  | 
4 | CC[C@H](C)[C@@H]1NC(=O)[C@@H]2CCCN2C(=O)[C@H](Cc2c[nH]c3ccccc23)N(C)C(=O)[C@H](CCCNC(=N)N)NC(=O)[C@@H](Cc2ccccc2)NC(=O)[C@H](Cc2cnc[nH]2)N(C)C(=O)[C@H]([C@@H](C)O)NC(=O)[C@@H]2CSSC[C@H](NC1=O)C(=O)N[C@@H](Cc1ccccc1)C(=O)N1CCC[C@H]1C(=O)N[C@@H](CC(=O)O)C(=O)NCC(=O)N[C@@H](CCCNC(=N)N)C(=O)N2 | 100 | 100 |  | 100 | 100 | 100 | 100 |  | 100 |  |  | Soluble | inactive
5 | CC[C@H](C)[C@@H]1NC(=O)[C@@H]2CCCN2C(=O)[C@@H]2CCCN2C(=O)[C@H]([C@@H](C)CC)NC(=O)[C@H](CO)NC(=O)[C@H](C)NC(=O)[C@H]([C@H](C)O)NC(=O)[C@@H]2CSSC[C@H](NC1=O)C(=O)N[C@@H](Cc1cnc[nH]1)C(=O)N[C@H](Cc1ccccc1)C(=O)N[C@@H](CCCNC(=N)N)C(=O)N[C@@H](Cc1c[nH]c3ccccc13)C(=O)N[C@@H](CCCNC(=N)N)C(=O)N2 | 100 | 100 | Active | 100 | 100 | 100 | 100 | 100 | 100 |  |  |  | 
